Experimental data published in ChEMBL document CHEMBL1687720 (Antimicrob Agents Chemother, 2009).
Active and inactive are the calls of the source. The rule behind the calls is not given here.

Assays:
A549 [1] = assay: Cytotoxicity against human A549 cells after 24 hrs by Trypan blue assay; settings: a549, 24 h
Plasmodium falciparum [2] = assay: Upregulation of gamma-glutamylcysteine synthetase mRNA level in Plasmodium falciparum 3D7 trophozoites at 126 nM after 12 hrs by RT-qPCR analysis relative to untreated control; assay type: functional
Procedure, shortened: (§1)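 Synchronized 3D7 trophozoites in RPMI/Albumax culture at 37°C under 3% O2, 3% CO2 were exposed 12, 15 or 18 h, then harvested by 0.02% saponin lysis. RNA was reverse-transcribed and analyzed by real-time PCR in quadruplicate. Quantification used ΔΔCT with 18S rRNA reference (LDH also checked), expressed as % of untreated control.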

Plasmodium falciparum [3] = assay: Downregulation of gamma-glutamylcysteine synthetase mRNA level in Plasmodium falciparum 3D7 trophozoites at 126 nM after 18 hrs by RT-qPCR analysis relative to untreated control; assay type: functional
Procedure, shortened: (§2)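 P. falciparum 3D7 trophozoites are exposed to 126 nM compound for 12, 15 or 18 h, then harvested by saponin lysis at 37°C. RNA is extracted and reverse-transcribed, and transcripts are quantified by real-time PCR in quadruplicate. Analysis uses ΔΔCT with 18S rRNA as reference (LDH also checked), expressed as % of untreated control.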

Plasmodium falciparum [4] = assay: Upregulation of thioredoxin reductase mRNA level in Plasmodium falciparum 3D7 trophozoites at 126 nM after 12 hrs by RT-qPCR analysis relative to untreated control; assay type: functional, organism-based
Procedure, shortened: as §1

A549 [5] = assay: Inhibition of glutathione S-transferase in human A549 cells assessed as enzyme activity at 5 µM after 24 hrs relative to untreated control; design: scale not given: the % may be the effect or the level left
Plasmodium falciparum [6] = assay: Downregulation of glutathione reductase mRNA level in Plasmodium falciparum 3D7 trophozoites at 126 nM after 18 hrs by RT-qPCR analysis relative to untreated control; assay type: functional
Procedure, shortened: as §2

Plasmodium falciparum [7] = assay: Upregulation of glutathione synthetase mRNA level in Plasmodium falciparum 3D7 trophozoites at 126 nM after 12 hrs by RT-qPCR analysis relative to untreated control; assay type: functional
Procedure, shortened: as §1

Plasmodium falciparum [8] = assay: Downregulation of gamma-glutamylcysteine synthetase mRNA level in Plasmodium falciparum 3D7 trophozoites at 126 nM after 15 hrs by RT-qPCR analysis relative to untreated control; assay type: functional
Procedure, shortened: as §2

A549 [9] = assay: Effect on glutathione S-transferase expression in human A549 cells assessed as transcript level at 24 nM after 24 hrs by RT-qPCR analysis relative to untreated control; assay type: functional; settings: in the assay text read “24 µM” for “24 nM”
Procedure, shortened: (§3)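 A549 cells are seeded at 2.5 × 10^5 per 25-cm2 well. At 40–45% confluence they are treated for 24 h with 166 or 662 μM, 158 or 315 μM, or 5 or 24 μM compound; controls receive <5% DMSO. Total RNA is DNase-treated and qRT-PCR is run in quadruplicate. Values are normalized to GAPDH and given as % of untreated control.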

A549 [10] = assay: Effect on glutathione peroxidase expression in human A549 cells assessed as transcript level at 24 nM after 24 hrs by RT-qPCR analysis relative to untreated control; assay type: functional; settings: in the assay text read “24 µM” for “24 nM”
Procedure, shortened: as §3

Thioredoxin reductase [11] = target: T1, Thioredoxin reductase (Homo sapiens, UniProt Q16881+Q9NNW7+Q86VQ6); assay: Inhibition of thioredoxin reductase in human A549 cells assessed as enzyme activity at 5 µM after 24 hrs by DTNB assay relative to untreated control; design: scale not given: the % may be the effect or the level left
A549 [12] = assay: Effect on glutathione reductase expression in human A549 cells assessed as transcript level at 24 nM after 24 hrs by RT-qPCR analysis relative to untreated control; assay type: functional; settings: in the assay text read “24 µM” for “24 nM”
Procedure, shortened: as §3

Plasmodium falciparum [13] = assay: Antiplasmodial activity against chloroquine-sensitive Plasmodium falciparum 3D7 assessed as inhibition of schizont stage parasite growth at 526 nM after 24 hrs by [3H]hypoxanthine incorporation assay; assay type: functional; settings: read-out: GI
Procedure, shortened: (§4)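 P. falciparum 3D7 is synchronized with sorbitol. […] Cells are washed four times, then labelled with [3H]hypoxanthine for 24 h. Growth is given as % of untreated control for each stage, in triplicate.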

Plasmodium falciparum [14] = assay: Antiplasmodial activity against chloroquine-sensitive Plasmodium falciparum 3D7 assessed as inhibition of ring stage parasite growth at 526 nM after 24 hrs by [3H]hypoxanthine incorporation assay; assay type: functional; settings: read-out: GI
Procedure, shortened: as §4

Plasmodium falciparum [15] = assay: Antiplasmodial activity against chloroquine-sensitive Plasmodium falciparum 3D7 assessed as inhibition of trophozoite stage parasite growth at 526 nM after 24 hrs by [3H]hypoxanthine incorporation assay; assay type: functional; settings: 3D7, read-out: GI
Procedure, shortened: as §4

A549 [16] = assay: Effect on glutathione S-transferase expression in human A549 cells assessed as transcript level at 5 nM after 24 hrs by RT-qPCR analysis relative to untreated control; assay type: functional; settings: in the assay text read “5 µM” for “5 nM”
Procedure, shortened: as §3

Plasmodium falciparum [17] = assay: Antiplasmodial activity against chloroquine-resistant Plasmodium falciparum K1 in presence of pyrimethamine; assay type: functional
A549 [18] = assay: Effect on glutathione S-transferase expression in human A549 cells assessed as transcript level at 166 nM after 24 hrs by RT-qPCR analysis relative to untreated control; assay type: functional; settings: in the assay text read “166 µM” for “166 nM”
Procedure, shortened: as §3

Plasmodium falciparum [19] = assay: Antiplasmodial activity against chloroquine-resistant Plasmodium falciparum K1 in presence of mefloquine; assay type: functional
Thioredoxin reductase [20] = target: T1, Thioredoxin reductase; assay: Inhibition of thioredoxin reductase in human A549 cells assessed as enzyme activity at 166 µM after 24 hrs by DTNB assay relative to untreated control; design: scale not given: the % may be the effect or the level left
A549 [21] = assay: Effect on thioredoxin reductase expression in human A549 cells assessed as transcript level at 662 nM after 24 hrs by RT-qPCR analysis relative to untreated control; assay type: functional; settings: in the assay text read “662 uM” for “662 nM”
Procedure, shortened: as §3

A549 [22] = assay: Effect on glutathione peroxidase expression in human A549 cells assessed as transcript level at 166 nM after 24 hrs by RT-qPCR analysis relative to untreated control; assay type: functional; settings: in the assay text read “166 µM” for “166 nM”
Procedure, shortened: as §3

A549 [23] = assay: Effect on glutathione reductase expression in human A549 cells assessed as transcript level at 166 nM after 24 hrs by RT-qPCR analysis relative to untreated control; assay type: functional; settings: in the assay text read “166 µM” for “166 nM”
Procedure, shortened: as §3

Plasmodium falciparum [24] = assay: Antiplasmodial activity against chloroquine-resistant Plasmodium falciparum K1 in presence of artemether; assay type: functional
A549 [25] = assay: Inhibition of glutathione peroxidase in human A549 cells assessed as enzyme activity at 315 µM after 24 hrs relative to untreated control; design: scale not given: the % may be the effect or the level left
A549 [26] = assay: Effect on thioredoxin reductase expression in human A549 cells assessed as transcript level at 315 nM after 24 hrs by RT-qPCR analysis relative to untreated control; assay type: functional; settings: in the assay text read “315 µM” for “315 nM”
Procedure, shortened: as §3

A549 [27] = assay: Effect on glutathione reductase expression in human A549 cells assessed as transcript level at 315 nM after 24 hrs by RT-qPCR analysis relative to untreated control; assay type: functional; settings: in the assay text read “315 µM” for “315 nM”
Procedure, shortened: as §3

A549 [28] = assay: Effect on glutathione S-transferase expression in human A549 cells assessed as transcript level at 158 nM after 24 hrs by RT-qPCR analysis relative to untreated control; assay type: functional; settings: in the assay text read “158 µM” for “158 nM”
Procedure, shortened: as §3

O=c1oc2c(O)c(O)c(O)c3c(=O)oc4c(O)c(O)c(O)c1c4c23 [CORULEOELLAGIC ACID]
Activity (A549 [1]): Non-toxic
Activity (Plasmodium falciparum [2]): 111%
Activity (Plasmodium falciparum [3]): 25%
Activity (Plasmodium falciparum [4]): inactive
Activity (A549 [5]): 101%
Activity (Plasmodium falciparum [6]): 62%
Activity (Plasmodium falciparum [7]): 128%
Activity (Plasmodium falciparum [8]): 25%
Activity (A549 [9]): 84%
Activity (A549 [10]): 71%
Activity (Thioredoxin reductase [11]): 42%
Activity (A549 [12]): 84%
inhibition of growth at 0.526 µM (Plasmodium falciparum [13]): 39%
inhibition of growth at 0.526 µM (Plasmodium falciparum [14]): 38%
inhibition of growth at 0.526 µM (Plasmodium falciparum [15]): > 95%
Activity (A549 [16]): 68%

O=c1oc2c(O)c(O)cc3c(=O)oc4c(O)c(O)cc1c4c23 [ELLAGIC ACID]
FIC50 (Plasmodium falciparum [17]): 1
Activity (A549 [18]): 122%
FIC50 (Plasmodium falciparum [19]): 1
Activity (Thioredoxin reductase [20]): 82%
Activity (A549 [21]): 131%
Activity (A549 [22]): 109%
Activity (A549 [23]): 152%
FIC50 (Plasmodium falciparum [24]): 1

O=c1oc2c(O)c(O)c(O)c3c(=O)oc4c(O)c(O)cc1c4c23 [FLAVELLAGIC ACID]
Activity (A549 [25]): 112%
Activity (A549 [26]): 61%
Activity (A549 [27]): 70%
Activity (A549 [28]): 115%
